1 compound from ChEMBL document CHEMBL2424598, “Identification and optimization of pteridinone Toll-like receptor 7 (TLR7) agonists for the oral treatment of viral hepatitis” (J Med Chem, 2013) can be followed below.

pEC50: −log10 of the molar value.

In one series the target is T1, Toll-like receptor 8 (Homo sapiens, UniProt Q9NR97).
T1 sequence (Q9NR97 whole entry): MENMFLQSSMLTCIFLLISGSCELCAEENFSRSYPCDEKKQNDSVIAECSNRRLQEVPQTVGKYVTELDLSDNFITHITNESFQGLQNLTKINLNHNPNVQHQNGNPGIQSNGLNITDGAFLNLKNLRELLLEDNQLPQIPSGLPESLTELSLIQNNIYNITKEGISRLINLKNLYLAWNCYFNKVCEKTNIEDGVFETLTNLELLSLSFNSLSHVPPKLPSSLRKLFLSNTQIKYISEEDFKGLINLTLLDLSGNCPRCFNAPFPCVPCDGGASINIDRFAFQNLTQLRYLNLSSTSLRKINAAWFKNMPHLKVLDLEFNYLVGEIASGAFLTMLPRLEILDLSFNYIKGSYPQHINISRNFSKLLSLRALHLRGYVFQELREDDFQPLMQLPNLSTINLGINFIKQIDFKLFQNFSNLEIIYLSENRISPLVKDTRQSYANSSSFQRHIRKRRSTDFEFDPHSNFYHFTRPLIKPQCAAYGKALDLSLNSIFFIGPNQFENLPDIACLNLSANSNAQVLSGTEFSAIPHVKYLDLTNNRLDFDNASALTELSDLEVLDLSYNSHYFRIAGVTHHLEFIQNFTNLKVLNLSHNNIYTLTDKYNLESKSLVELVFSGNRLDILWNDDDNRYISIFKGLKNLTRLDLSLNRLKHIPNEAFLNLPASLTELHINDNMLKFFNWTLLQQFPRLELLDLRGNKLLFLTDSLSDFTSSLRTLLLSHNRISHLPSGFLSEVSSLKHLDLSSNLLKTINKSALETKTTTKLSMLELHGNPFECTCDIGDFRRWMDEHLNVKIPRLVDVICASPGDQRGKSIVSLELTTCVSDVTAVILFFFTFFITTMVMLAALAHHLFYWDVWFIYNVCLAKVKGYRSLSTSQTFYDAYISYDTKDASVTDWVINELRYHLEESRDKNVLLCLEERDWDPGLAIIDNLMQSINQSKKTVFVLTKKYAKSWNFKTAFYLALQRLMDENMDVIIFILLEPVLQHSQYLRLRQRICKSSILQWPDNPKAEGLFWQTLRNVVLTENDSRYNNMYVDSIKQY
Put plainly: Agonist activity at human TLR8 expressed in HEK293 cells by reporter based assay. The class given is cell-based. Put shortly: (§1)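 HEK293 reporter cell lines, each expressing a single human TLR, with compound titrated up to 100 μM. EC50 taken for TLR7 and TLR8 activation.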

A short description of series [1]: Cmax in cynomolgus monkey at 0.3 mg/kg, po. Format: ADME, organism-based, Macaca fascicularis. The arrangement: dose 0.3 mg/kg, route oral. Conditions: in vivo. In outline: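 Male cynomolgus monkeys, n = 3 per group, received a 30 min iv infusion or an oral dose. Compound was measured in serum (limit of quantitation 0.04 ng/mL), and Cmax is reported as the group mean.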

Another series deals with T2, Toll-like receptor 7 (Homo sapiens, UniProt Q9NYK1).
T2 sequence (Q9NYK1 whole entry): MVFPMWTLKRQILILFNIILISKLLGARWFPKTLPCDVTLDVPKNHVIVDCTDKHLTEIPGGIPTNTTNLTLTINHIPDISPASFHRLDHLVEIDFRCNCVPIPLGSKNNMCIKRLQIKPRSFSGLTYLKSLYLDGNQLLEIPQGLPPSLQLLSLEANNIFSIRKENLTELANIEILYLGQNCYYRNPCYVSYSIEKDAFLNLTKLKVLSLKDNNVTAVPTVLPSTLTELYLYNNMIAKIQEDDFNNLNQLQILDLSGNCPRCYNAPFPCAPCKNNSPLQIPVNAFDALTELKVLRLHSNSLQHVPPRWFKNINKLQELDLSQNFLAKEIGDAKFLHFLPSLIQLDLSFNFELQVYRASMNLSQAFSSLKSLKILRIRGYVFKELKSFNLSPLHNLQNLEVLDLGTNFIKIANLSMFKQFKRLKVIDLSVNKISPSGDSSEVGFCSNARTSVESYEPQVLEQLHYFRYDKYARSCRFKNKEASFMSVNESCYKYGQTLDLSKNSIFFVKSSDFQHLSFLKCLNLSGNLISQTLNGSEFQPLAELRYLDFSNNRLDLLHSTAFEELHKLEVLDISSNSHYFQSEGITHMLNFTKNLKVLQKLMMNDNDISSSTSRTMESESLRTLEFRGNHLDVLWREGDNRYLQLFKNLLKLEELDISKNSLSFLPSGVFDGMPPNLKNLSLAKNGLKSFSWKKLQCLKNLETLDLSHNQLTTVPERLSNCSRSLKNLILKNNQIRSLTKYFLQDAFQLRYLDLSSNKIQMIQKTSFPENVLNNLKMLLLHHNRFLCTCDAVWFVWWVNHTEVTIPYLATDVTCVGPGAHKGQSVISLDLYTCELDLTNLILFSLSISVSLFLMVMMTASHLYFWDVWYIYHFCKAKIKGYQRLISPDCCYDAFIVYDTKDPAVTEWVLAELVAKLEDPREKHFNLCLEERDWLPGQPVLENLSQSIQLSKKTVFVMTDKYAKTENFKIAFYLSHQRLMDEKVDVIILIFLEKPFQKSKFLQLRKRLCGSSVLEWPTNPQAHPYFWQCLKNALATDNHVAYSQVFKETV
Kind of series: Agonist activity at human TLR7 expressed in HEK293 cells by reporter based assay. The class given is cell-based. Put shortly:
as §1

A short description of series [2]: Half life in dog liver microsomes. Format: ADME, Canis lupus familiaris, Microsome.

Broadly, the pEC50 is −log10 of the EC50, conventionally taken in molar units. One may read the Cmax as the highest concentration seen after dosing. What is called half-life is how long it takes for the measured level to halve. Take `CCCCOc1nc(N)c2c(n1)N(Cc1cccc(CN3CCCC3)c1)CC(=O)N2` [VESATOLIMOD]: the pEC50 on Toll-like receptor 8 is 5.05; on Toll-like receptor 7, 6.54. Also, the highest level in series [1] (Cmax) was 4.6 ng/mL. This compound also yielded a half-life in series [2] of 58.6 min.
